Source: ChEMBL document CHEMBL1765003, “Discovery of (1S,2R,3R)-2,3-dimethyl-2-phenyl-1-sulfamidocyclopropanecarboxylates: novel and highly selective aggrecanase inhibitors” (J Med Chem, 2011)
pIC50: −log10 of the molar value.

Legend:
Cytochrome P450 2C19 = Cytochrome P450 2C19 (Homo sapiens, UniProt P33261); assay: Inhibition of CYP2C19 at up to 50 uM; type: ADME
[1] = molecular target: Disintegrin and metalloproteinase domain-containing protein 17 (Homo sapiens, UniProt P78536); assay: Inhibition of human recombinant TACE after 60 mins by fluorescence plate reader
Method in brief: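 rh-TACE at 80 ng/mL with 10 μM MCA-Pro-Leu-Ala-Gln-Ala-Val-Dpa-Arg-Ser-Ser-Ser-Arg-NH₂, in 100 mM Tris-HCl pH 7.5, 150 mM NaCl, 10 mM CaCl₂, 0.05% Brij-35. Inhibitor preincubated for 15 min at 25 °C. Fluorescence (ex 325/em 405 nm) read at 60 min. IC50 from three linear-range points; mean of ≥2.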

[2] = molecular target: Matrix metalloproteinase-14 (Homo sapiens, UniProt P50281); assay: Inhibition of human recombinant MMP14 after 60 mins by fluorescence plate reader
Method in brief: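 Recombinant human enzyme at 20 ng/mL with 10 μM MOCAc-Lys-Pro-Leu-Gly-Leu-A2pr(Dnp)-Ala-Arg-NH₂, in 100 mM Tris-HCl pH 7.5, 150 mM NaCl, 10 mM CaCl₂, 0.05% Brij-35. Enzyme pretreated with inhibitor for 15 min at 25 °C, then substrate added. Fluorescence (ex 325, em 405 nm) read at 60 min. IC50 taken from three points in the linear range; mean of ≥2 determinations.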

[3] = molecular target: T1, A disintegrin and metalloproteinase with thrombospondin motifs 5 (Homo sapiens, UniProt Q9UNA0); assay: Inhibition of human recombinant aggrecanase 2 after 150 mins by fluorescence plate reader
T1 sequence (Q9UNA0 whole entry): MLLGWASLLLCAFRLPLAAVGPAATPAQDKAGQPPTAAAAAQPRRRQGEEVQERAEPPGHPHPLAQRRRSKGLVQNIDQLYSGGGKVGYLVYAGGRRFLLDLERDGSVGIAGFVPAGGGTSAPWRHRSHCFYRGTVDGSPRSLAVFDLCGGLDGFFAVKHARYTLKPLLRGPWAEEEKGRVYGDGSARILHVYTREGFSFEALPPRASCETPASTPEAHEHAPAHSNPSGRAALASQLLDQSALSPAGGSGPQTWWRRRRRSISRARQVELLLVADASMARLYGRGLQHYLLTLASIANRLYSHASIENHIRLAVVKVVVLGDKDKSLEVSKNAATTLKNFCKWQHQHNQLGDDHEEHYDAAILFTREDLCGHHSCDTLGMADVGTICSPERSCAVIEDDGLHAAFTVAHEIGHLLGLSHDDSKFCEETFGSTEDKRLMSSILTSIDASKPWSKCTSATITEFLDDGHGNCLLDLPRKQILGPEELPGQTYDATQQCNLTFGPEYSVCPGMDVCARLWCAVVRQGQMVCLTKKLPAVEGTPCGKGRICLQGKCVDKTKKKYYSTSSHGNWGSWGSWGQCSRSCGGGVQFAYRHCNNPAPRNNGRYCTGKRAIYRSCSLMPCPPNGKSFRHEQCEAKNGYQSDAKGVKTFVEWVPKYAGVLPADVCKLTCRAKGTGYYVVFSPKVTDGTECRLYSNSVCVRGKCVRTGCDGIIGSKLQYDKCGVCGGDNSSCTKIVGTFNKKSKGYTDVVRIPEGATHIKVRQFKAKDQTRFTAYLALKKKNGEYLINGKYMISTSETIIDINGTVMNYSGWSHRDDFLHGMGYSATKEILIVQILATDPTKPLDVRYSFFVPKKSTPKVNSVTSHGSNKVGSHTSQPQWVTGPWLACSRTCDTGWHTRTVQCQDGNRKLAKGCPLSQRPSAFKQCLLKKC

Cytochrome P450 2A6 = molecular target: T2, Cytochrome P450 2A6 (Homo sapiens, UniProt P11509); assay: Inhibition of CYP2A6 at up to 50 uM; type: ADME
T2 sequence (P11509 whole entry): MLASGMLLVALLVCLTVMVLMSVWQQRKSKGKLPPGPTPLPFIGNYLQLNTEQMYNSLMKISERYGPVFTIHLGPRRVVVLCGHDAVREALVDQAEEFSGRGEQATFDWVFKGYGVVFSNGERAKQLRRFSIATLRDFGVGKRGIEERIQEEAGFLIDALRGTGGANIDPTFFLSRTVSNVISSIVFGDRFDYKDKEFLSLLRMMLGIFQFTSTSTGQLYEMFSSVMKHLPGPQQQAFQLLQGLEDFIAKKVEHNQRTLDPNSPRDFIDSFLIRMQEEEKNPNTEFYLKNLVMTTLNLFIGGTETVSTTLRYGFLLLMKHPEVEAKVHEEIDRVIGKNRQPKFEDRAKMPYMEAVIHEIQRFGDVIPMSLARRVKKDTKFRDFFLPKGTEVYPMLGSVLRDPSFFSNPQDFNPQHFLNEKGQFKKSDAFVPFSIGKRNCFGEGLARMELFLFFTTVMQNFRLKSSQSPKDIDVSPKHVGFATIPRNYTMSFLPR

[4] = Volume of distribution at steady state in Sprague-Dawley rat at 1 mg/kg, iv; type: ADME, organism-based; design: dose 1 mg/kg, route intravenous; settings: in vivo, read-out: Vdss
Method in brief: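 Intravenous dose of 1 mg/kg. Blood sampled at 0.50, 1, 2, 4, 8 and 24 h. Plasma obtained by centrifugation at 10 000 rpm for 5 min and kept at −20 °C until analysis.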

[5] = Half life in Sprague-Dawley rat at 10 mg/kg, po; type: ADME, organism-based; design: dose 10 mg/kg, route oral; settings: in vivo
[6] = Cmax in Sprague-Dawley rat at 10 mg/kg, po; type: ADME, organism-based; design: dose 10 mg/kg, route oral; settings: in vivo
[7] = Oral bioavailability in Sprague-Dawley rat at 10 mg/kg; type: ADME, organism-based; settings: Sprague-Dawley, in vivo
[8] = molecular target: Matrix metalloproteinase-9 (Homo sapiens, UniProt P14780); assay: Inhibition of human recombinant MMP9 after 60 mins by fluorescence plate reader
Method in brief: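 rh-MMP-9 at 4 ng/mL with 10 μM MOCAc-Pro-Leu-Gly-Leu-A2pr(Dnp)-Ala-Arg-NH₂, in 100 mM Tris-HCl pH 7.5, 150 mM NaCl, 10 mM CaCl₂, 0.05% Brij-35. Enzyme and inhibitor preincubated for 15 min at 25 °C before substrate. Fluorescence (ex 325/em 405 nm) read at 60 min. IC50 from three linear-range points; ≥2 runs averaged.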

Matrix metalloproteinase-9, sequence (P14780 whole entry): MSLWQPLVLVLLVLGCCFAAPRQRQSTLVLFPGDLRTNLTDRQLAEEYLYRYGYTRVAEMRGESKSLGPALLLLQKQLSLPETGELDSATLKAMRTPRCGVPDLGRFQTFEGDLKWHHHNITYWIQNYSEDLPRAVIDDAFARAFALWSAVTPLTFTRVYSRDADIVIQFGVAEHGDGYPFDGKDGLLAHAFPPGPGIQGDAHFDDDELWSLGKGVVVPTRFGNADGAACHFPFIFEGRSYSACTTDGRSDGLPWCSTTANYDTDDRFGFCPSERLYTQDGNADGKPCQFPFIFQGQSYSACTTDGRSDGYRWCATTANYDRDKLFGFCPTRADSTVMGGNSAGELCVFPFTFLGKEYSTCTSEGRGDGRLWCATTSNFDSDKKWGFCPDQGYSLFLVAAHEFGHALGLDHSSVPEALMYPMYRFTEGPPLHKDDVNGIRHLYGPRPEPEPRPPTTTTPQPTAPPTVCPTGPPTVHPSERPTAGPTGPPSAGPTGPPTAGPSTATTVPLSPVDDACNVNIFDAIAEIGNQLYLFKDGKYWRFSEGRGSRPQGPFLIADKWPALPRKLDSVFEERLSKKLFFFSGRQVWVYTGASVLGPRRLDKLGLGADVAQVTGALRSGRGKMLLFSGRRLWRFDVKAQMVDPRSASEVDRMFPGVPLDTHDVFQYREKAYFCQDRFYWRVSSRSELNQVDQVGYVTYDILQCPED
Disintegrin and metalloproteinase domain-containing protein 17, sequence (P78536 whole entry, the tested form may be a part): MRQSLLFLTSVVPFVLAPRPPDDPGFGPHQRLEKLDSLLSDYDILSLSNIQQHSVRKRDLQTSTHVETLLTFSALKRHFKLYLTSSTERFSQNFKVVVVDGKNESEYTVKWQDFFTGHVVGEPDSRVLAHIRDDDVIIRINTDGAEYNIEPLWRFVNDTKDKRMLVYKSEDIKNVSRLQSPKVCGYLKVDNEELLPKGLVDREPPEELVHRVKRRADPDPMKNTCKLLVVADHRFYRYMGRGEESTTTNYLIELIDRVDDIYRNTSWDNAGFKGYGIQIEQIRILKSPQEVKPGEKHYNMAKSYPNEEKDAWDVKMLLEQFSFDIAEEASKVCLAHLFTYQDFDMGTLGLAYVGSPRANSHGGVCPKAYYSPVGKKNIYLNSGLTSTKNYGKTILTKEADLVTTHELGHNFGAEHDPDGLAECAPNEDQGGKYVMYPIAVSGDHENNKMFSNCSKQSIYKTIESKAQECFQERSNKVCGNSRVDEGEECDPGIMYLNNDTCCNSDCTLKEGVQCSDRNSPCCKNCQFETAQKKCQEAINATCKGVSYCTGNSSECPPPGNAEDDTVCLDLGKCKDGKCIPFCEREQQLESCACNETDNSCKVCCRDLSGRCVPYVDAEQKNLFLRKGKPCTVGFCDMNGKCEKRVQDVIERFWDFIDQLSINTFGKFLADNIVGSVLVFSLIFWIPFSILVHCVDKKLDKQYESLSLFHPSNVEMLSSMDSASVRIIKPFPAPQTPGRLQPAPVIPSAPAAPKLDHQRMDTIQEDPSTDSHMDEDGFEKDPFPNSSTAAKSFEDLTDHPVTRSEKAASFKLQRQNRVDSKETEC
Cytochrome P450 2C19, sequence (P33261 whole entry, the tested form may be a part): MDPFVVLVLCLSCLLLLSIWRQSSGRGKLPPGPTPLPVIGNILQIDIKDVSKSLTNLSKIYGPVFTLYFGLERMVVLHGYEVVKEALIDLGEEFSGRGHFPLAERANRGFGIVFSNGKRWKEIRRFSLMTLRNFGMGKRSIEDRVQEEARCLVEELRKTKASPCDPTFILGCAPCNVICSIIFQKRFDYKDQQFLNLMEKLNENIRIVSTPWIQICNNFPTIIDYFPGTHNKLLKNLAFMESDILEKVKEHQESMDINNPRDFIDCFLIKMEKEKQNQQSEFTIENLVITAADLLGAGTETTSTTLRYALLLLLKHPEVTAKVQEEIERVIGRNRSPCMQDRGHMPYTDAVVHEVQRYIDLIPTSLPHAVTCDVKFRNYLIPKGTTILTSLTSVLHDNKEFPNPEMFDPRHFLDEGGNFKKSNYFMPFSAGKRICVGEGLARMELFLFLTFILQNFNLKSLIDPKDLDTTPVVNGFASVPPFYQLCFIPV

With `C[C@@H]1[C@](C)(c2ccccc2)[C@]1(NS(=O)(=O)N1CCc2c(nc3cc(F)ccn23)C1)C(=O)O` the “inhibition (INH)” value (Cytochrome P450 2C19) was “Not Active”, the pIC50 [1] was less than 5.00 and the pIC50 [2] was less than 5.00. For the same molecule, the pIC50 [3] was 8.08, the “inhibition (INH)” value (Cytochrome P450 2A6) was “Not Active” and the Vd [4] was 0.25 L/kg. For the same molecule, the half-life [5] was 4 h, the Cmax [6] was 54.1 µM and the bioavailability [7] was 103%. For the same molecule, the pIC50 [8] was less than 5.00.
